From ChEMBL document CHEMBL1156417, “Transferable resistance to aminoglycosides by methylation of G1405 in 16S rRNA and to hydrophilic fluoroquinolones by QepA-mediated efflux in Escherichia coli” (2007)
In brackets after ≈: the same amount, converted by molar mass.

Key:
Type in all cases: functional
[1] = tested on: Escherichia coli; test: Antibacterial activity against Escherichia coli 1540 isolate by […]
Method in brief: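 Disk diffusion on Mueller-Hinton agar following Comité de l'Antibiogramme de la Société Française de Microbiologie standards; clinical isolate from Belgian hospital screening; strains grown in brain heart infusion broth or agar at 37°C.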

[2] = tested on: Escherichia coli; test: Antibacterial activity against Escherichia coli C600Rif by Etest
Method in brief: (§1)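 MIC read by Etest on Mueller-Hinton agar after 24 h incubation. Strains were grown in brain heart infusion broth or on agar at 37°C. C600Rif served as the conjugation recipient and TOP10 as the transformation recipient.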

[3] = tested on: Escherichia coli; test: Antibacterial activity against Escherichia coli TOP10 containing pIP1206 plasmid by Etest; method in brief: as §1
[4] = tested on: Escherichia coli; test: Antibacterial activity against Escherichia coli C600Rif containing pIP1206 plasmid in presence of 50 ug/ml efflux pump inhibitor phenyl-arginine-beta-naphthylamide by Etest
[5] = tested on: Escherichia coli; test: Antibacterial activity against Escherichia coli TOP10 containing pAT851 in presence of 40 ug/ml efflux pump inhibitor 1-(1-naphthylmethyl)-piperazine by Etest
[6] = tested on: Escherichia coli; test: Antibacterial activity against Escherichia coli TOP10 containing pIP1206 plasmid in presence of 50 ug/ml efflux pump inhibitor phenyl-arginine-beta-naphthylamide by Etest
[7] = tested on: Escherichia coli; test: Antibacterial activity against Escherichia coli TOP10 containing pIP1206 plasmid in presence of 40 ug/ml efflux pump inhibitor 1-(1-naphthylmethyl)-piperazine by Etest
[8] = tested on: Escherichia coli; test: microbe, parasite or virus in culture
[9] = tested on: Escherichia coli; test: Antibacterial activity against Escherichia coli TOP10 in presence of 40 ug/ml efflux pump inhibitor 1-(1-naphthylmethyl)-piperazine by Etest
[10] = tested on: Escherichia coli; test: Antibacterial activity against Escherichia coli C600Rif in presence of 50 ug/ml efflux pump inhibitor phenyl-arginine-beta-naphthylamide by Etest
[11] = tested on: Escherichia coli; test: Antibacterial activity against Escherichia coli TOP10 containing pAT851 in presence of 50 ug/ml efflux pump inhibitor phenyl-arginine-beta-naphthylamide by Etest
[12] = tested on: Escherichia coli; test: Antibacterial activity against Escherichia coli TOP10 containing pAT851 plasmid by Etest; method in brief: as §1
[13] = tested on: Escherichia coli; test: Antibacterial activity against Escherichia coli C600Rif containing pIP1206 plasmid by Etest; method in brief: as §1
[14] = tested on: Escherichia coli; test: Antibacterial activity against Escherichia coli TOP10 in presence of 50 ug/ml efflux pump inhibitor phenyl-arginine-beta-naphthylamide by Etest
[15] = tested on: Escherichia coli; test: Antibacterial activity against Escherichia coli TOP10 by Etest; method in brief: as §1
[16] = tested on: Escherichia coli; test: Antibacterial activity against Escherichia coli C600Rif in presence of 40 ug/ml efflux pump inhibitor 1-(1-naphthylmethyl)-piperazine by Etest

Work on `NCC[C@H](O)C(=O)N[C@@H]1C[C@H](N)[C@@H](O[C@H]2O[C@H](CN)[C@@H](O)[C@H](O)[C@H]2O)[C@H](O)[C@H]1O[C@H]1O[C@H](CO)[C@@H](O)[C@H](N)[C@H]1O` [AMIKACIN] yielded an MIC [1] of over 512 µg/mL.

Work on `CC1(C)S[C@@H]2[C@H](NC(=O)[C@H](N)c3ccccc3)C(=O)N2[C@H]1C(=O)O` [AMPICILLIN] yielded an MIC [1] of over 256 µg/mL.

`CO/N=C(\C(=O)N[C@@H]1C(=O)N2C(C(=O)O)=C(COC(C)=O)CS[C@H]12)c1csc(N)n1` [CEFOTAXIME] was tested, and the MIC [1] was 32 µg/mL (≈ 70.3 µM).

`O=C(N[C@H](CO)[C@H](O)c1ccc([N+](=O)[O-])cc1)C(Cl)Cl` [CHLORAMPHENICOL] was tested, and the MIC [1] was over 256 µg/mL.

For `O=C(O)c1cn(C2CC2)c2cc(N3CCNCC3)c(F)cc2c1=O` [CIPROFLOXACIN], the MIC [1] was over 32 µg/mL, the MIC [2] was 0.023 µg/mL (≈ 0.0694 µM) and the MIC [3] was 0.023 µg/mL (≈ 0.0694 µM).

`COc1c(N2CCNC(C)C2)c(F)cc2c(=O)c(C(=O)O)cn(C3CC3)c12` (stereo not drawn) [GATIFLOXACIN] gave an MIC [4] of 0.012 µg/mL, an MIC [5] of 0.002 µg/mL and an MIC [6] of 0.002 µg/mL. It also gave an MIC [2] of 0.023 µg/mL (≈ 0.0613 µM), an MIC [7] of 0.002 µg/mL and an MIC [8] of 0.016 µg/mL (≈ 0.0426 µM). The MIC [9] was 0.002 µg/mL, the MIC [10] was 0.016 µg/mL and the MIC [3] was 0.003 µg/mL (≈ 0.00799 µM). For the same compound, the MIC [11] was 0.002 µg/mL, the MIC [12] was 0.003 µg/mL (≈ 0.00799 µM) and the MIC [13] was 0.032 µg/mL (≈ 0.0852 µM). The MIC [14] was 0.002 µg/mL, the MIC [15] was 0.003 µg/mL (≈ 0.00799 µM) and the MIC [16] was 0.016 µg/mL.

For `CC[n+]1c(-c2ccccc2)c2cc(N)ccc2c2ccc(N)cc21.[Br-]` [HOMIDIUM BROMIDE], the MIC [4] was 64 µg/mL, the MIC [5] was 64 µg/mL and the MIC [6] was 64 µg/mL. It also gave an MIC [2] of 128 µg/mL, an MIC [7] of 64 µg/mL and an MIC [8] of 64 µg/mL. It also gave an MIC [9] of 64 µg/mL, an MIC [10] of 128 µg/mL and an MIC [3] of 128 µg/mL. For the same compound, the MIC [11] was 128 µg/mL, the MIC [12] was 128 µg/mL and the MIC [13] was 128 µg/mL. The MIC [14] was 64 µg/mL, the MIC [15] was 128 µg/mL and the MIC [16] was 64 µg/mL.

Compound `NC[C@H]1O[C@H](O[C@H]2[C@H](O)[C@@H](O[C@H]3O[C@H](CO)[C@@H](O)[C@H](N)[C@H]3O)[C@H](N)C[C@@H]2N)[C@H](O)[C@@H](O)[C@@H]1O` [KANAMYCIN] has an MIC [1] of over 512 µg/mL.
